Measurements as given in ChEMBL document CHEMBL1131157, “Potent and selective non-cysteine-containing inhibitors of protein farnesyltransferase” (J Med Chem, 1998).

Assays:
[1] = target: Protein farnesyltransferase (Bos taurus, UniProt P29702+P49355); experiment: In vitro inhibition of farnesyltransferase from bovine brain
NIH3T3 [2] = experiment: (§1) Inhibition of Ha-Ras processing in NIH3T3 Ras transformed cells.; type: functional, cell-based, Homo sapiens; conditions: Mus musculus
In short: (§2)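 Subconfluent Ras-transformed NIH3T3 cells dosed with compounds; lysates boiled 5 min in Laemmli buffer, resolved on 15% Tris-glycine gel, blotted to nitrocellulose, probed with anti-Ras antibody Y13-238; bands by ECL, quantified by densitometry. Single determinations unless limits given; assay reliability ±50-100%.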

NIH3T3 [3] = experiment: as §1; type: functional, Homo sapiens; conditions: Mus musculus, read-out: ED50 (the source's name); in short: as §2

IC50 [1] | SMILES | EC50 (NIH3T3 [2]) | EC50 (NIH3T3 [3])
1.5 nM | CSCC[C@H](NC(=O)c1ccc(NCc2cccnc2)cc1-c1ccccc1C)C(=O)O |  | 
10 nM | CSCC[C@H](NC(=O)c1ccc(CSc2cccnc2)cc1-c1ccccc1)C(=O)O | 10000 nM | 
0.5 nM | CSCC[C@H](NC(=O)c1ccc(COc2cccnc2)cc1-c1ccccc1C(F)(F)F)C(=O)O | 300 nM | 
6.6 nM | CSCC[C@H](NC(=O)c1ccc(OCc2cccnc2)cc1-c1ccccc1)C(=O)O |  | 
0.35 nM | CCc1ccccc1-c1cc(COc2cccnc2)ccc1C(=O)N[C@@H](CCSC)C(=O)O | < 100 nM | 
0.61 nM | CSCC[C@H](NC(=O)c1ccc(COc2cccnc2)cc1-c1ccccc1Cl)C(=O)O | 400 nM | 
> 1000 nM | CCCC[C@H](NC(=O)c1ccc(COc2cccnc2)cc1-c1ccccc1)C(=O)O |  | 
5.4 nM | CSCC[C@H](NC(=O)c1ccc(COc2cccnc2)cc1-c1cccc(C)c1)C(=O)O |  | 
6.8 nM | CSCC[C@H](NC(=O)c1ccc(CNc2cccnc2)cc1-c1ccccc1)C(=O)O | 10000 nM | 
140 nM | CSCC[C@@H](NC(=O)c1ccc(CNc2cccnc2)cc1-c1ccccc1)C(=O)O |  | 
 | COC(=O)[C@H](CCSC)NC(=O)c1ccc(NC[C@@H](N)CS)cc1-c1ccccc1 |  | 200 nM
1.6 nM | CSCC[C@H](NC(=O)c1ccc(NC(=O)c2cccnc2)cc1-c1ccccc1C)C(=O)O |  | 
230 nM | COc1ccc(-c2cc(COc3cccnc3)ccc2C(=O)N[C@@H](CCSC)C(=O)O)cc1 |  | 
360 nM | CSCC[C@H](NC(=O)c1ccc(COc2cccnc2)cc1-c1ccc(C)cc1)C(=O)O |  | 
12 nM | COc1cccc(-c2cc(COc3cccnc3)ccc2C(=O)N[C@@H](CCSC)C(=O)O)c1 |  | 
> 1000 nM | CSCC[C@H](NC(=O)c1ccc(NC(=O)c2ccccn2)cc1-c1ccccc1)C(=O)O |  | 
> 1000 nM | CSCC[C@H](NC(=O)c1ccc(NC(=O)c2ccncc2)cc1-c1ccccc1)C(=O)O |  | 
1000 nM | COCC[C@H](NC(=O)c1ccc(COc2cccnc2)cc1-c1ccccc1)C(=O)O |  | 
160 nM | CSCC[C@@H](C(=O)O)N(C)C(=O)c1ccc(CNc2cccnc2)cc1-c1ccccc1 |  | 100000 nM
0.4 nM | CSCC[C@H](NC(=O)c1ccc(COc2cccnc2)cc1-c1ccccc1C)C(=O)O | 350 nM | 
3.3 nM | COc1ccccc1-c1cc(COc2cccnc2)ccc1C(=O)N[C@@H](CCSC)C(=O)O | 10000 nM | 
17 nM | CS(=O)(=O)CC[C@H](NC(=O)c1ccc(CNc2cccnc2)cc1-c1ccccc1)C(=O)O |  | 100000 nM
550 nM | CSCC[C@H](NC(=O)c1ccc(CS(=O)(=O)c2cccnc2)cc1-c1ccccc1)C(=O)O |  | 
4.3 nM | CSCC[C@H](NC(=O)c1ccc(COc2cccnc2)cc1-c1ccccc1)C(=O)O | 5000 nM | 
0.69 nM | CSCC[C@H](NC(=O)c1ccc(CSc2cccnc2)cc1-c1ccccc1C)C(=O)O |  | 
48 nM | NC(=O)CC[C@H](NC(=O)c1ccc(COc2cccnc2)cc1-c1ccccc1)C(=O)O |  | 
20 nM | CSCC[C@H](NC(=O)c1ccc(NCc2cccnc2)cc1-c1ccccc1)C(=O)O | 40000 nM | 
> 1000 nM | CSC[C@H](NC(=O)c1ccc(COc2cccnc2)cc1-c1ccccc1)C(=O)O |  | 
 | CSCC[C@H](NC(=O)c1ccc(NC[C@@H](N)CS)cc1-c1ccccc1)C(=O)O |  | 1000 nM
70 nM | CSCC[C@H](NC(=O)c1ccc(NC(=O)c2cccnc2)cc1-c1ccccc1)C(=O)O | 50000 nM | 
